V1R ag counter = activates human V1a receptor in oxytocin agonist counter-screen; CHO-V1R cells, Fluo-8 calcium fluorescence, agonist mode; 0% DMSO, 100% 3 nM vasopressin; P37288; AID 2797; activation, % at 3 µM; actives 0.25% (n = 320,000);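 active = activation above the mean activation of all tested compounds plus 3 SD, per screening run, cut at about 20% in these data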;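 note: signal is peak over basal fluorescence ratio across a 100 second FLIPR read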
OXTR agonist = human OXTR agonism | P30559 | CHO-OTR cells, Fluo-8 calcium fluorescence; normalized: DMSO 0%, oxytocin 100% | activation, % at 3 µM | actives 0.32% (n = 320,000) | AID 2435;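 active = activation above the mean of all tested compounds plus 3 SD, cutoff set per screening run, cut at about 20% in these data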;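 note: peak over basal fluorescence ratio from a 100 s FLIPR kinetic read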
Target sequence (P30559 whole entry, looked up): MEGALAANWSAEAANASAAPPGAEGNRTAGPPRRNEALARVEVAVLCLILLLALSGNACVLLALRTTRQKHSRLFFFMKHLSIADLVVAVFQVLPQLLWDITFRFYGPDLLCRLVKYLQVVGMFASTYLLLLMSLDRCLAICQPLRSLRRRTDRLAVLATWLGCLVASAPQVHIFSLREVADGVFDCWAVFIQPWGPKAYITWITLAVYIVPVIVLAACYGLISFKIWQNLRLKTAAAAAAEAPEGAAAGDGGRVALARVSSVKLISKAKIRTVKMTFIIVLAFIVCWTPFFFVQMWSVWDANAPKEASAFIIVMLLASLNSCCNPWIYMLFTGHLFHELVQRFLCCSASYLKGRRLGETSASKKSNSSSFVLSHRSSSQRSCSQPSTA
TAAR1 agonist = agonists of human TAAR1. AID 624467. activation, % at 3 µM. CHO RD-HGA16 TAAR1, Fluo-8 calcium fluorescence; vehicle wells 0%, saturating PEA agonist 100%. Q96RJ0. actives 0.99% (n = 360,000);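 active = activation above the mean activation of all test compounds in the run plus 3 SD, cut at about 38% in these data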
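System: CHO RD-HGA16 cells carrying human TAAR1 plus Gα16; Incubation: 17-24 h seeding, 75 min 37 °C dye, 30 min RT; Measured by: Fluo-8 fluorescence, 5 s baseline then 140 s kinetic read; Control set: DMSO and PEA EC100; Replication: single well for each compound.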
TAAR1 antagonist = human TAAR1 antagonism; inhibition, % at 3 µM; CHO RD-HGA16 TAAR1, Fluo-8 calcium fluorescence, antagonist; actives 1.5% (n = 360,000);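 active = inhibition above a per-plate cutoff, the mean inhibition of test compounds on that plate plus 3 SD, cut at about 49% in these data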
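Material: CHO RD-HGA16 cells bearing hTAAR1; compound dosing: one-point dosing, 3 µM nominal final; schedule: dye loading 75 min at 37 °C, then 30 min room temperature; measured by: calcium fluorescence with Fluo-8; control set: vehicle and agonist controls; replication: n of 1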
OXTR potentiate = potentiators of human oxytocin receptor; P30559; CHO-OTR cells, Fluo-8 calcium fluorescence, potentiator mode; 0% = oxytocin EC15, 100% = EC100; activation, % at 3 µM; actives 0.061% (n = 320,000); AID 2445;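 active = activation above that plate's cutoff, the mean activation of tested compounds plus 3 SD, cut at about 6.6% in these data, passing the limit was not always enough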
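Measured by – Fluo-8 calcium dye fluorescence · Test system – human OTR in CHO cells · Dosing – one concentration, 3.0 µM compound · Controls – EC15 oxytocin alone as 0%, 75 nM oxytocin as 100% · Evaluation – normalized max/min fluorescence ratio, % activation · Timing – 6 min pre-incubation, 100 s read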
TAAR1 nonsel count = nonselective antagonism, TAAR1 counter-screen; inhibition, % at 3 µM; shares compounds with TAAR1 antagonist; AID 651780; actives 77% (n = 2,400); counterscreen cell line, calcium fluorescence, antagonist mode; in the data active = inhibition above about 22%;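 note: CHO-Ga16 host cells stimulated with ATP at an EC80 level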
TAAR1 antag conf = human TAAR1 antagonism, confirmed; TAAR1-expressing cells, fluorescence antagonist read-out; inhibition, % at 3 µM; shares compounds with TAAR1 antagonist; actives 40% (n = 2,400); AID 651785; in the data active = inhibition above about 49%;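 note: CHO-Ga16 host cells challenged with agonist PEA near its EC80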
Ga16 nonsel ag = counter-screen for TAAR1 antagonists: nonselective Ga16 agonists; shares compounds with TAAR1 antagonist; Ga16-expressing cells, calcium fluorescence, agonist counterscreen; activation, % at 3 µM; actives 18% (n = 2,400); AID 651953; in the data active = activation above about 12%
TAAR1 ag counter = activates human TAAR1 in antagonist counter-screen. shares compounds with TAAR1 antagonist. hTAAR1 cell line, fluorescence activation, agonist mode. activation, % at 3 µM. actives 2% (n = 2,400). AID 651955; in the data active = activation above about 37%;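 note: CHO cells stably expressing TAAR1 with calcium dye readout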
Of the large screens only hits and unclear results are named; the others gave an inactive call (follow-up assays come after a bar, where shown). Sampled rows, rich in hits. Any-hit rate of the full collection: about 2.3%.

COc1ccc(CCNC(=O)c2cccc(S(=O)(=O)N3CCCCC3)c2)cc1	none
COc1ccccc1S(=O)(=O)Cc1ccc(C(=O)N2CCN(c3cccc(Cl)c3)CC2)o1	TAAR1 antagonist 65 | TAAR1 nonsel count 40 | TAAR1 antag conf 61 | Ga16 nonsel ag 13 | TAAR1 ag counter inactive
Cn1nc(C(C)(C)C)c([N+](=O)[O-])c1C(=O)Nc1cccc2ccccc12	TAAR1 antagonist 56 | TAAR1 nonsel count 22 | TAAR1 antag conf inactive | Ga16 nonsel ag inactive | TAAR1 ag counter inactive
O=C(Nc1ccc(CSc2ccccc2)cc1)c1ccccc1	none
O=C(CSCC(=O)N1CCCc2ccccc21)Nc1nc(-c2ccccc2)cs1	TAAR1 antagonist 51 | TAAR1 nonsel count 29 | TAAR1 antag conf inactive | Ga16 nonsel ag inactive | TAAR1 ag counter inactive
COc1cc(C2NC(=O)C(C#N)=C(Nc3cccc(C)c3)S2)ccc1O (configuration not stated)	none
O=C(c1cnn2c(C(F)(F)F)cc(-c3cccs3)nc12)N1CCN(Cc2ccccc2)CC1	TAAR1 antagonist 59 | TAAR1 nonsel count inactive | TAAR1 antag conf inactive | Ga16 nonsel ag inactive | TAAR1 ag counter inactive
Cc1ccc(C2c3[nH]c4ccccc4c3C[C@H]3C(=O)N(c4ccccc4C(=O)NCCN4CCOCC4)C(=O)N23)cc1 (some centres not stated)	TAAR1 antagonist 61 | TAAR1 nonsel count 27 | TAAR1 antag conf inactive | Ga16 nonsel ag inactive | TAAR1 ag counter inactive
C#CCC1c2ccccc2CCN1CC=C (configuration not stated)	none (no result: V1R ag counter, OXTR agonist, OXTR potentiate)
COc1ccc(NC(=O)c2cc(-c3ccc(F)cc3OC)n[nH]2)c(OC)c1	TAAR1 antagonist 66 (no result: V1R ag counter, OXTR agonist, OXTR potentiate) | TAAR1 nonsel count 32 | TAAR1 antag conf inactive | Ga16 nonsel ag inactive | TAAR1 ag counter inactive
Cc1ccc2nc(-c3ccc(CN4CCC(c5nc6ccccc6[nH]5)CC4)cc3)c(-c3ccccc3)nc2c1	TAAR1 antagonist 73 (no result: V1R ag counter, OXTR agonist, OXTR potentiate) | TAAR1 nonsel count 46 | TAAR1 antag conf 60 | Ga16 nonsel ag 15 | TAAR1 ag counter inactive
O=C(NCCCN1CCOCC1)c1ccccc1N1C(=O)[C@@H]2Cc3c([nH]c4ccccc34)C(c3ccccc3)N2C1=O (some centres not stated)	none (no result: V1R ag counter, OXTR agonist, OXTR potentiate)
O=c1cc(Nc2ccc3c(c2)OCCO3)[nH]c(=O)n1-c1ccc(Br)cc1	none
Cc1ccc(-n2c(-c3cnccn3)n[nH]c2=S)c(Br)c1	TAAR1 antagonist 104 | TAAR1 nonsel count inactive | TAAR1 antag conf inactive | Ga16 nonsel ag inactive | TAAR1 ag counter inactive
COC(=O)c1cc2ccccn2c2c(C(=O)OC)c(C(=O)OC)cc1-2	TAAR1 antagonist 62 | TAAR1 nonsel count 28 | TAAR1 antag conf 49 | Ga16 nonsel ag inactive | TAAR1 ag counter inactive
CC(C)(C)NC(=O)CSc1nc2ccc(NC(=O)CSc3nnnn3Cc3ccccc3)cc2s1	TAAR1 antagonist 49 | TAAR1 nonsel count 36 | TAAR1 antag conf inactive | Ga16 nonsel ag inactive | TAAR1 ag counter inactive
O=C(C(=O)N1CCC(CNS(=O)(=O)c2ccccc2OC(F)(F)F)CC1)c1cc2ccccc2o1	none (no result: V1R ag counter, OXTR agonist, OXTR potentiate)
COc1ccccc1Cc1c(-c2cccc(Br)c2)nc2ccc(C)cn12	none (no result: V1R ag counter, OXTR agonist, OXTR potentiate)
COC1CC(=O)C2OC(c3ccccc3)OCC2O1 (configuration not stated)	none (no result: V1R ag counter, OXTR agonist, OXTR potentiate)
Cc1cccc(C)c1NC(=O)C1(C)CSCC(=O)N1CC(C)C (configuration not stated)	none (no result: V1R ag counter, OXTR agonist, OXTR potentiate)
COc1ccc(S(=O)(=O)N2CCCc3nc(C)c(C)cc32)cc1	none (no result: V1R ag counter, OXTR agonist, OXTR potentiate)
O=C(NCCN1CCOCC1)C(=O)c1c[nH]c2ccccc12	none

Screens (PubChem BioAssay)
